In ChEMBL document CHEMBL1132919, “Structure-activity studies for a novel series of tricyclic substituted hexahydrobenz[e]isoindole alpha(1A) adrenoceptor antagonists as potential agents for the symptomatic treatment of benign prostatic hyperplasia (BPH)” (J Med Chem, 2000):

How the values were obtained:
[1] = target: T1, Alpha-1A adrenergic receptor (Rattus norvegicus, UniProt P43140); assay: In vitro binding affinity using [3H]prazosin as radioligand against alpha-1A adrenergic receptor
T1 sequence (P43140 whole entry): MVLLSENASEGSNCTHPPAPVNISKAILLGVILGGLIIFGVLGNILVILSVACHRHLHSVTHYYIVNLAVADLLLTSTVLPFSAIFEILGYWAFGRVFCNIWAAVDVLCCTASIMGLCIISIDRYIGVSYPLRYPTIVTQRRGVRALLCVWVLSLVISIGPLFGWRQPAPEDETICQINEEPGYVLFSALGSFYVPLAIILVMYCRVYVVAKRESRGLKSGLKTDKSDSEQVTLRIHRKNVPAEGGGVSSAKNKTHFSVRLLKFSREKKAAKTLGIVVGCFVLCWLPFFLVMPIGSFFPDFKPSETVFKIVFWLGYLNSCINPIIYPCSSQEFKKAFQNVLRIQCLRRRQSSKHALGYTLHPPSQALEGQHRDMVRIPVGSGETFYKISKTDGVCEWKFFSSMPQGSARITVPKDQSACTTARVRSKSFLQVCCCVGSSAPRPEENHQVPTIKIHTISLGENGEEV
Method in brief: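 Binding to pharmacologically defined α1A site in rat submaxillary gland membranes; [3H]-prazosin ~200 pM, nonspecific binding with 10^-5 M phentolamine (final); ~0.1 mg protein per tube in 50 mM Tris-HCl pH 7.4, 60 min at 25 °C.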

[2] = species on record: Cricetulus griseus; assay: Ratio between Ki(alpha-1b)/Ki(alpha1A)
[3] = target: T2, Alpha-1D adrenergic receptor (Rattus norvegicus, UniProt P23944); assay: In vitro binding affinity using [3H]prazosin as radioligand against alpha-1D adrenergic receptor expressed in LTK cell; assay type: cell-based
T2 sequence (P23944 whole entry): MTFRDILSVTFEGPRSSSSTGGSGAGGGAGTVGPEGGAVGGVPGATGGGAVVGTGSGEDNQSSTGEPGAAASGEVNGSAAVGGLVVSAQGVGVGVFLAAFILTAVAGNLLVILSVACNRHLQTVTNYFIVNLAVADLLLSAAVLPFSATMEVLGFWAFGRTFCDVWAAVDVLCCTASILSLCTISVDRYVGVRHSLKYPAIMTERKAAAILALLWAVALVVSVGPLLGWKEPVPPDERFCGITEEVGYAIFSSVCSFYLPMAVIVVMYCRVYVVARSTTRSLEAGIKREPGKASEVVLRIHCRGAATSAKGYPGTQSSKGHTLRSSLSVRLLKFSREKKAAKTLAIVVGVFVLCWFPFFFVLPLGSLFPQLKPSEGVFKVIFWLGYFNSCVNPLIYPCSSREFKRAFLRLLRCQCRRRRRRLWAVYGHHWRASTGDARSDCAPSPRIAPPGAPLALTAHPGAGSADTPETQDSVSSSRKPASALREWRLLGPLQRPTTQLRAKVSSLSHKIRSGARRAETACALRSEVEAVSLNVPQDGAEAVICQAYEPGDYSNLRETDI
Method in brief: (§1)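 Membranes from mouse LTK- fibroblasts stably expressing cloned hamster α1B or rat α1D, grown in roller bottles, frozen in liquid N2 and stored at -70 °C. Incubated with [3H]-prazosin ~200 pM, ~0.1 mg protein per tube, in 50 mM Tris-HCl pH 7.4 for 60 min at 25 °C; nonspecific binding defined by 10^-5 M phentolamine (final).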

[4] = target: T3, Alpha-1B adrenergic receptor (Mesocricetus auratus, UniProt P18841); assay: In vitro binding affinity using [3H]prazosin as radioligand against alpha-1B adrenergic receptor expressed in LTK cell; assay type: cell-based; method in brief: as §1
T3 sequence (P18841 whole entry): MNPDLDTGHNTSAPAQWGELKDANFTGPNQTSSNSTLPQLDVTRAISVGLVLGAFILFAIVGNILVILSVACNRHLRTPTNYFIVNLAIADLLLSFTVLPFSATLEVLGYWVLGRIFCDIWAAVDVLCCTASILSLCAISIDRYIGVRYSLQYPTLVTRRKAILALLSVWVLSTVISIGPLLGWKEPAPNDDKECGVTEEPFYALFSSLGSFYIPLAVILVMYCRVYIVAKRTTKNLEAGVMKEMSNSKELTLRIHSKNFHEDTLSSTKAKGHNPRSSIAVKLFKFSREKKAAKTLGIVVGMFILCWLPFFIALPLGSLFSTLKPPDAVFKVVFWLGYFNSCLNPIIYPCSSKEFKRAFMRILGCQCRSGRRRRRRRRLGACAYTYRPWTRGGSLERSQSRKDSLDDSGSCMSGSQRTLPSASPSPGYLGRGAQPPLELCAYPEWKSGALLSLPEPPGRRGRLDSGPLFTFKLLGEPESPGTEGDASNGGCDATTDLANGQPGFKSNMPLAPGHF

Compound: COc1cccc2c1CC[C@H]1CN(CCn3c(=O)[nH]c4c(sc5ccc(C(=O)N(C)C)cc54)c3=O)C[C@@H]21
- Ki [1]: 0.28 nM
- Selectivity ratio [2]: 6.07
- Ki [3]: 0.63 nM
- Ki [4]: 1.7 nM

Compound: COc1cccc2c1CC[C@H]1CN(CCn3c(=O)[nH]c4c(sc5nc(C)c(C)nc54)c3=O)C[C@@H]21
- Ki [1]: 0.39 nM
- Selectivity ratio [2]: 35.6
- Ki [3]: 3.28 nM
- Ki [4]: 13.9 nM

Compound: COc1cccc2c1CCC1CN(CCn3c(=O)[nH]c4c(sc5ccccc54)c3=O)CC21 (stereo in doubt; 18) [listing 1 of 2 here]
- Ki [1]: 0.64 nM
- Ki [3]: 0.37 nM
- Ki [4]: 2.57 nM

Compound: COc1cccc2c1CC[C@H]1CN(CCn3c(=O)[nH]c4c(sc5cccc(OC)c54)c3=O)C[C@@H]21
- Ki [1]: 0.77 nM
- Selectivity ratio [2]: 4
- Ki [3]: 1.07 nM
- Ki [4]: 3.1 nM

Compound: COc1cccc2c1CC[C@H]1CN(CCn3c(=O)[nH]c4c(sc5cccc(Cl)c54)c3=O)C[C@@H]21
- Ki [1]: 0.51 nM
- Selectivity ratio [2]: 6.17
- Ki [3]: 1.32 nM
- Ki [4]: 3.15 nM

Compound: COc1cccc2c1CC[C@H]1CN(CCn3c(=O)[nH]c4c(sc5ccccc54)c3=O)C[C@@H]21 (stereo in doubt; 23)
- Selectivity ratio [2]: 1.55

Compound: COc1cnc2sc3c(=O)n(CCN4C[C@@H]5CCc6c(OC)cccc6[C@@H]5C4)c(=O)[nH]c3c2n1
- Ki [1]: 0.35 nM
- Selectivity ratio [2]: 10.6
- Ki [3]: 1.1 nM
- Ki [4]: 3.73 nM

Compound: COc1ccc2sc3c(=O)n(CCN4C[C@@H]5CCc6c(OC)cccc6[C@@H]5C4)c(=O)[nH]c3c2n1
- Ki [1]: 0.66 nM
- Selectivity ratio [2]: 4.5
- Ki [3]: 1.1 nM
- Ki [4]: 3 nM

Compound: COc1cccc2c1CC[C@H]1CN(CCn3c(=O)[nH]c4c(sc5c(OC)ccnc54)c3=O)C[C@@H]21
- Ki [1]: 0.79 nM
- Selectivity ratio [2]: 8.45
- Ki [3]: 1.41 nM
- Ki [4]: 6.69 nM

Compound: COc1cccc2c1CC[C@H]1CN(CCn3c(=O)[nH]c4c(sc5ncncc54)c3=O)C[C@@H]21
- Ki [1]: 0.68 nM
- Selectivity ratio [2]: 22.8
- Ki [3]: 2.08 nM
- Ki [4]: 15.5 nM

Compound: COc1cccc2c1CCC1CN(CCCCn3c(=O)[nH]c4c(sc5ccccc54)c3=O)CC21 (cis isomer)
- Ki [1]: 7.43 nM
- Selectivity ratio [2]: 1.33
- Ki [3]: 4.77 nM
- Ki [4]: 9.95 nM

Compound: COc1cccc2c1CCC1CN(CCn3c(=O)[nH]c4c(sc5ccccc54)c3=O)CC21 (stereo in doubt; 21) [listing 1 of 2 here]
- Selectivity ratio [2]: 3.17

Compound: COC(=O)c1ccc2sc3c(=O)n(CCN4C[C@@H]5CCc6c(OC)cccc6[C@@H]5C4)c(=O)[nH]c3c2c1
- Ki [1]: 4.75 nM
- Selectivity ratio [2]: 3.01
- Ki [3]: 2.84 nM
- Ki [4]: 14.3 nM

Compound: COc1cccc2c1CC[C@H]1CN(CCn3c(=O)[nH]c4c(sc5c(Cl)cccc54)c3=O)C[C@@H]21
- Ki [1]: 98.9 nM
- Selectivity ratio [2]: 12.3
- Ki [3]: 25 nM
- Ki [4]: 1220 nM

Compound: COc1cccc2c1CC[C@H]1CN(CCn3c(=O)[nH]c4c(sc5ccc(C)cc54)c3=O)C[C@@H]21
- Ki [1]: 2.16 nM
- Selectivity ratio [2]: 1.97
- Ki [3]: 1.04 nM
- Ki [4]: 4.26 nM

Compound: COc1cccc2c1CC[C@H]1CN(CCn3c(=O)[nH]c4c(sc5ccc([N+](=O)[O-])cc54)c3=O)C[C@@H]21
- Ki [1]: 1.28 nM
- Selectivity ratio [2]: 6.64
- Ki [3]: 1.31 nM
- Ki [4]: 8.49 nM

Compound: COc1cccc2c1CCC1CN(CCn3c(=O)[nH]c4c(sc5ccccc54)c3=O)CC21 (stereo in doubt; 18) [listing 2 of 2 here]
- Selectivity ratio [2]: 4

Compound: COc1cccc2c1CC[C@H]1CN(CCn3c(=O)[nH]c4c(sc5cccc(C#N)c54)c3=O)C[C@@H]21
- Ki [1]: 3.3 nM
- Selectivity ratio [2]: 10.8
- Ki [3]: 6.6 nM
- Ki [4]: 35.8 nM

Compound: COc1cccc2c1CC[C@H]1CN(CCn3c(=O)[nH]c4c(sc5ccncc54)c3=O)C[C@@H]21
- Ki [1]: 0.33 nM
- Selectivity ratio [2]: 14
- Ki [3]: 0.28 nM
- Ki [4]: 4.63 nM

Compound: COc1cccc2c1CC[C@H]1CN(CCn3c(=O)[nH]c4c(sc5cnccc54)c3=O)C[C@@H]21
- Ki [1]: 0.53 nM
- Selectivity ratio [2]: 6.28
- Ki [3]: 0.37 nM
- Ki [4]: 3.33 nM

Compound: COc1cccc2c1CC[C@H]1CN(CCn3c(=O)[nH]c4c(sc5ncc(-c6ccccc6)nc54)c3=O)C[C@@H]21
- Ki [1]: 3.91 nM
- Selectivity ratio [2]: 30.7
- Ki [3]: 19.8 nM
- Ki [4]: 120 nM

Compound: COc1cccc2c1CC[C@H]1CN(CCn3c(=O)[nH]c4c(sc5cc(C(N)=O)ccc54)c3=O)C[C@@H]21
- Ki [1]: 0.29 nM
- Selectivity ratio [2]: 2.9
- Ki [3]: 0.27 nM
- Ki [4]: 0.86 nM

Compound: COc1cccc2c1CC[C@H]1CN(CCn3c(=O)[nH]c4c(sc5cncnc54)c3=O)C[C@@H]21
- Ki [1]: 1.62 nM
- Selectivity ratio [2]: 9.8
- Ki [3]: 3.74 nM
- Ki [4]: 15.9 nM

Compound: COc1cccc2c1CC[C@H]1CN(CCn3c(=O)[nH]c4c(sc5c(C#N)cccc54)c3=O)C[C@@H]21
- Ki [1]: 6.35 nM
- Selectivity ratio [2]: 4.24
- Ki [3]: 2.08 nM
- Ki [4]: 26.9 nM

Compound: COc1cccc2c1CC[C@H]1CN(CCn3c(=O)[nH]c4c(sc5ccc(C#N)cc54)c3=O)C[C@@H]21
- Ki [1]: 1.64 nM
- Selectivity ratio [2]: 8.7
- Ki [3]: 0.59 nM
- Ki [4]: 14.3 nM

Compound: COc1cccc2c1CC[C@H]1CN(CCn3c(=O)[nH]c4c(sc5c(Cl)ccnc54)c3=O)C[C@@H]21
- Ki [1]: 3.13 nM
- Selectivity ratio [2]: 19.7
- Ki [3]: 4.16 nM
- Ki [4]: 61.6 nM

Compound: COc1cccc2c1CCC1CN(CCn3c(=O)[nH]c4c(sc5ccccc54)c3=O)CC21 (stereo in doubt; 21) [listing 2 of 2 here]
- Ki [1]: 1.08 nM
- Ki [3]: 0.63 nM
- Ki [4]: 3.43 nM

Compound: COc1cccc2c1CC[C@H]1CN(CCn3c(=O)[nH]c4c(sc5ccc(Cl)cc54)c3=O)C[C@@H]21
- Ki [1]: 0.44 nM
- Selectivity ratio [2]: 4.34
- Ki [3]: 0.31 nM
- Ki [4]: 1.91 nM

Compound: COc1cccc2c1CC[C@H]1CN(CCn3c(=O)[nH]c4c(sc5nc(C)cnc54)c3=O)C[C@@H]21
- Ki [1]: 0.49 nM
- Selectivity ratio [2]: 27.5
- Ki [3]: 2.31 nM
- Ki [4]: 13.5 nM

Compound: COc1cccc2c1CC[C@H]1CN(CCn3c(=O)[nH]c4c(sc5nc(-c6ccccc6)cnc54)c3=O)C[C@@H]21
- Ki [1]: 153 nM
- Selectivity ratio [2]: 12
- Ki [3]: 160 nM
- Ki [4]: 1850 nM

Compound: COc1cccc2c1CC[C@H]1CN(CCn3c(=O)[nH]c4c(sc5ccccc54)c3=O)C[C@@H]21 (stereo in doubt; 22)
- Selectivity ratio [2]: 5.57

Compound: COc1cccc2c1CC[C@H]1CN(CCn3c(=O)[nH]c4c(sc5nccnc54)c3=O)C[C@@H]21
- Ki [1]: 0.72 nM
- Selectivity ratio [2]: 17.3
- Ki [3]: 2.06 nM
- Ki [4]: 12.5 nM

Compound: COc1cccc2c1CC[C@H]1CN(CCn3c(=O)[nH]c4c(sc5cccc(C)c54)c3=O)C[C@@H]21
- Ki [1]: 1.29 nM
- Selectivity ratio [2]: 5.38
- Ki [3]: 0.88 nM
- Ki [4]: 6.95 nM

Compound: COc1cccc2c1CC[C@H]1CN(CCn3c(=O)[nH]c4c(sc5ccc(C(N)=O)cc54)c3=O)C[C@@H]21
- Ki [1]: 0.52 nM
- Selectivity ratio [2]: 12.2
- Ki [3]: 0.51 nM
- Ki [4]: 6.34 nM

Compound: COc1cccc2c1CC[C@H]1CN(CCn3c(=O)[nH]c4c(sc5cc(C#N)ccc54)c3=O)C[C@@H]21
- Ki [1]: 0.4 nM
- Selectivity ratio [2]: 15.5
- Ki [3]: 0.74 nM
- Ki [4]: 6.2 nM
